Test results published in ChEMBL document CHEMBL1143122, “Novel analogs of D-e-MAPP and B13. Part 1: synthesis and evaluation as potential anticancer agents” (Bioorg Med Chem, 2008).

Key:
HCT-15 = assay: Antiproliferative activity against human HCT15 cells after 48 hrs; assay type: functional; settings: Homo sapiens, HCT-15, 48 h
In short: (§1)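 NCI 60-cell screen. Cells were grown in RPMI 1640 with 5% FBS and 2 mM L-glutamine, then plated at 5,000–40,000 cells/well according to doubling time and preincubated for 24 h at 37 °C in 5% CO2. Compounds were dissolved in DMSO at 400× the top final concentration and tested at five 10-fold dilutions from 10−4 to 10−8 M for 48 h. Growth was read spectrophotometrically; GI50 is 50% net protein reduction.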

SF-295 = assay: Antiproliferative activity against human SF295 cells after 48 hrs; assay type: functional; settings: SF-295, 48 h; in short: as §1
ACHN = assay: Antiproliferative activity against human ACHN cells after 48 hrs; assay type: functional; in short: as §1
Malme-3M = assay: Antiproliferative activity against human MALME3M cells after 48 hrs; assay type: functional; in short: as §1
SK-MEL-5 = assay: Antiproliferative activity against human SKMEL5 cells after 48 hrs; assay type: functional; settings: SK-MEL-5, 48 h; in short: as §1
OVCAR-5 = assay: Antiproliferative activity against human OVCAR5 cells after 48 hrs; assay type: functional; settings: OVCAR-5, 48 h; in short: as §1
DU-145 = assay: Antiproliferative activity against human DU145 cells after 48 hrs; assay type: functional; settings: DU-145, 48 h; in short: as §1
RXF 393 = assay: Antiproliferative activity against human RXF393 cells after 48 hrs; assay type: functional; settings: RXF 393, 48 h; in short: as §1
NCI-H226 = assay: Antiproliferative activity against human NCI-H226 cells after 48 hrs; assay type: functional; settings: NCI-H226, 48 h; in short: as §1
MDA-MB-231 = assay: Antiproliferative activity against human MDA-MB-231 cells after 48 hrs; assay type: functional; settings: MDA-MB-231, 48 h; in short: as §1
UO-31 = assay: Antiproliferative activity against human UO31 cells after 48 hrs; assay type: functional; settings: UO-31, 48 h
In short: (§2)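 NCI 60-cell-line screen. Lines grown in RPMI 1640 with 5% fetal bovine serum and 2 mM L-glutamine, plated at 5,000–40,000 cells/well according to doubling time, left 24 h at 37 °C in 5% CO2. Drug stocks in DMSO at 400-fold the top final concentration. Five 10-fold dilutions, 10−4 to 10−8 M, incubated 48 h. Growth read spectrophotometrically as net protein; GI50 taken as 50% reduction.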

CCRF-CEM = assay: Antiproliferative activity against human CCRF-CEM cells after 48 hrs; assay type: functional; in short: as §1
MCF7 = assay: Antiproliferative activity against human MCF7 cells after 48 hrs; assay type: functional, cell-based; settings: MCF7, 48 h
SK-MEL-28 = assay: Antiproliferative activity against human SKMEL28 cells after 48 hrs; assay type: functional; settings: SK-MEL-28, 48 h; in short: as §1
LOX IMVI = assay: Antiproliferative activity against human LOXIMVI cells after 48 hrs; assay type: functional; in short: as §1
NCI-H522 = assay: Antiproliferative activity against human NCI-H522 cells after 48 hrs; assay type: functional; settings: NCI-H522, 48 h; in short: as §1
OVCAR-3 = assay: Antiproliferative activity against human OVCAR-3 cells after 48 hrs; assay type: functional; settings: OVCAR-3, 48 h; in short: as §1
PC-3 = assay: Antiproliferative activity against human PC3 cells after 48 hrs; assay type: functional; settings: PC-3, 48 h; in short: as §1
KM12 = assay: Antiproliferative activity against human KM12 cells after 48 hrs; assay type: functional; settings: Homo sapiens, KM12, 48 h; in short: as §1
UACC-62 = assay: Antiproliferative activity against human UACC62 cells after 48 hrs; assay type: functional; settings: UACC-62, 48 h; in short: as §2
SK-MEL-2 = assay: Antiproliferative activity against human SKMEL2 cells after 48 hrs; assay type: functional; settings: SK-MEL-2, 48 h; in short: as §1
MDA-MB-435 = assay: Antiproliferative activity against human MDA-MB-435 cells after 48 hrs; assay type: functional; settings: Homo sapiens, MDA-MB-435, 48 h; in short: as §1
NCI-H322M = assay: Antiproliferative activity against human NCI-H322M cells after 48 hrs; assay type: functional; in short: as §1
CAKI-1 = assay: Antiproliferative activity against human CAKI1 cells after 48 hrs; assay type: functional; settings: CAKI-1, 48 h; in short: as §1
786-0 = assay: Antiproliferative activity against human 786-0 cells after 48 hrs; assay type: functional; settings: 786-0, 48 h; in short: as §1
COLO 205 = assay: Antiproliferative activity against human COLO205 cells after 48 hrs; assay type: functional; settings: COLO 205, 48 h; in short: as §1
HCT-116 = assay: Antiproliferative activity against human HCT116 cells after 48 hrs; assay type: functional; settings: HCT-116, 48 h; in short: as §1
OVCAR-4 = assay: Antiproliferative activity against human OVCAR4 cells after 48 hrs; assay type: functional; settings: OVCAR-4, 48 h; in short: as §1
U-251 = assay: Antiproliferative activity against human U251 cells after 48 hrs; assay type: functional; settings: U-251, 48 h; in short: as §2
SNB-19 = assay: Antiproliferative activity against human SNB19 cells after 48 hrs; assay type: functional; settings: SNB-19, 48 h; in short: as §1
NCI-H460 = assay: Antiproliferative activity against human NCI-H460 cells after 48 hrs; assay type: functional; settings: NCI-H460, 48 h; in short: as §1
[1] = Antiproliferative activity against human […] cells after 48 hrs; assay type: functional; in short: as §1
[2] = read-out: Log LC50 (the source's name) (converted)

CCCCCCCCCCCCCCN[C@H](CO)[C@H](O)c1ccc([N+](=O)[O-])cc1.Cl
GI50 (HCT-15): 1.86 µM
TGI (HCT-15; read-out: Log TGI (converted)): 3.47 µM
GI50 (SF-295): 2.24 µM
LC50 (SF-295): 9.77 µM
TGI (SF-295; read-out: Log TGI (converted)): 4.68 µM
GI50 (ACHN): 1.86 µM
CC50 (ACHN; [2]): 6.17 µM
TGI (ACHN; read-out: Log TGI (converted)): 3.39 µM
GI50 (Malme-3M): 2.45 µM
LC50 (Malme-3M): 9.55 µM
TGI (Malme-3M; read-out: Log TGI (converted)): 4.9 µM
GI50 (SK-MEL-5): 2.45 µM
CC50 (SK-MEL-5; [2]): > 100 µM
TGI (SK-MEL-5; read-out: Log TGI (converted)): 7.08 µM
GI50 (OVCAR-5): 3.72 µM
CC50 (OVCAR-5; [2]): 72.4 µM
TGI (OVCAR-5; read-out: Log TGI (converted)): 14.1 µM
GI50 (DU-145): 1.55 µM
CC50 (DU-145; [2]): 5.37 µM
TGI (DU-145; read-out: Log TGI (converted)): 2.88 µM
GI50 (RXF 393): 1.82 µM
CC50 (RXF 393; [2]): 8.32 µM
TGI (RXF 393; read-out: Log TGI (converted)): 3.89 µM
GI50 (NCI-H226): 10.5 µM
CC50 (NCI-H226; [2]): 100 µM
TGI (NCI-H226; read-out: Log TGI (converted)): 34.7 µM
GI50 (MDA-MB-231): 2 µM
LC50 (50% lethal concentration) (MDA-MB-231): 7.76 µM
TGI (MDA-MB-231; read-out: Log TGI (converted)): 3.89 µM
GI50 (UO-31): 4.27 µM
LC50 (UO-31): 87.1 µM
TGI (UO-31; read-out: Log TGI (converted)): 18.6 µM
GI50 (CCRF-CEM): 2 µM
TGI (CCRF-CEM; read-out: Log TGI (converted)): 3.98 µM
GI50 (MCF7): 1.91 µM
TGI (MCF7; read-out: Log TGI (converted)): 3.47 µM
GI50 (SK-MEL-28): 1.91 µM
LC50 (SK-MEL-28): 6.03 µM
TGI (SK-MEL-28; read-out: Log TGI (converted)): 3.39 µM
GI50 (LOX IMVI): 1.74 µM
LC50 (LOX IMVI): 6.03 µM
TGI (LOX IMVI; read-out: Log TGI (converted)): 3.24 µM
GI50 (NCI-H522): 2 µM
TGI (NCI-H522; read-out: Log TGI (converted)): 3.98 µM
GI50 (OVCAR-3): 8.13 µM
LC50 (OVCAR-3): 100 µM
TGI (OVCAR-3; read-out: Log TGI (converted)): 30.9 µM
GI50 (PC-3): 1.74 µM
TGI (PC-3; read-out: Log TGI (converted)): 3.16 µM
GI50 (KM12): 1.86 µM
CC50 (KM12; [2]): 6.17 µM
TGI (KM12; read-out: Log TGI (converted)): 3.39 µM
GI50 (UACC-62): 6.46 µM
LC50 (UACC-62): 75.9 µM
TGI (UACC-62; read-out: Log TGI (converted)): 24 µM
GI50 (SK-MEL-2): 3.31 µM
LC50 (SK-MEL-2): > 100 µM
TGI (SK-MEL-2; read-out: Log TGI (converted)): 8.13 µM
GI50 (MDA-MB-435): 1.91 µM
LC50 (MDA-MB-435): 5.75 µM
TGI (MDA-MB-435; read-out: Log TGI (converted)): 3.31 µM
GI50 (NCI-H322M): 4.79 µM
CC50 (NCI-H322M; [2]): 42.7 µM
TGI (NCI-H322M; read-out: Log TGI (converted)): 14.8 µM
GI50 (CAKI-1): 7.59 µM
CC50 (CAKI-1; [2]): 67.6 µM
TGI (CAKI-1; read-out: Log TGI (converted)): 24 µM
GI50 (786-0): 1.62 µM
CC50 (786-0; [2]): 5.75 µM
TGI (786-0; read-out: Log TGI (converted)): 3.09 µM
GI50 (COLO 205): 1.78 µM
TGI (COLO 205; read-out: Log TGI (converted)): 3.55 µM
GI50 (HCT-116): 1.95 µM
LC50 (HCT-116): 6.17 µM
TGI (HCT-116; read-out: Log TGI (converted)): 3.47 µM
GI50 (OVCAR-4): 1.91 µM
LC50 (OVCAR-4): 6.76 µM
TGI (OVCAR-4; read-out: Log TGI (converted)): 3.55 µM
GI50 (U-251): 1.86 µM
TGI (U-251; read-out: Log TGI (converted)): 3.47 µM
GI50 (SNB-19): 1.74 µM
TGI (SNB-19; read-out: Log TGI (converted)): 3.55 µM
GI50 (NCI-H460): 1.91 µM
TGI (NCI-H460; read-out: Log TGI (converted)): 3.55 µM
GI50 [1]: 2 µM
LC50 [1]: 8.91 µM
TGI ([1]; read-out: Log TGI (converted)): 4.27 µM
